# Measured values taken from ChEMBL document CHEMBL5230171, “Expanding the structure-activity relationships of alkynyl diphenylurea scaffold as promising antibacterial agents” (RSC Med Chem, 2023).
# Calls of active or inactive are those of the source. The rule behind the calls is not given here.
# Columns and labels:
# Staphylococcus aureus [1] = assay: Antibacterial activity against methicillin resistant Staphylococcus aureus 123 assessed as inhibition of bacterial growth at 0.5 ug/ml incubated for 18 to 20 hrs by CLSI protocol based broth microdilution method; format: functional, organism-based; conditions: dose 0.5 µg/ml, time 18-20 hrs
# Staphylococcus aureus [2] = assay: Antibacterial activity against methicillin resistant Staphylococcus aureus 384 assessed as inhibition of bacterial growth at 0.5 ug/ml incubated for 18 to 20 hrs by CLSI protocol based broth microdilution method; format: functional, organism-based; conditions: dose 0.5 µg/ml, time 18-20 hrs
# Staphylococcus aureus [3] = assay: Antibacterial activity against methicillin resistant Staphylococcus aureus 119 assessed as inhibition of bacterial growth at 0.5 ug/ml incubated for 18 to 20 hrs by CLSI protocol based broth microdilution method; format: functional, organism-based; conditions: dose 0.5 µg/ml, time 18-20 hrs
# Staphylococcus aureus [4] = assay: Antibacterial activity against methicillin resistant Staphylococcus aureus 385 assessed as inhibition of bacterial growth at 0.5 ug/ml incubated for 18 to 20 hrs by CLSI protocol based broth microdilution method; format: functional, organism-based; conditions: dose 0.5 µg/ml, time 18-20 hrs
# Staphylococcus aureus [5] = assay: Antibacterial activity against methicillin resistant Staphylococcus aureus 386 assessed as inhibition of bacterial growth at 0.5 ug/ml incubated for 18 to 20 hrs by CLSI protocol based broth microdilution method; format: functional, organism-based; conditions: dose 0.5 µg/ml, time 18-20 hrs
# Staphylococcus aureus [6] = assay: Antibacterial activity against vancomycin resistant Staphylococcus aureus 10 assessed as inhibition of bacterial growth at 0.5 ug/ml incubated for 18 to 20 hrs by CLSI protocol based broth microdilution method; format: functional, organism-based; conditions: dose 0.5 µg/ml, time 18-20 hrs
# Staphylococcus aureus [7] = assay: Antibacterial activity against vancomycin resistant Staphylococcus aureus 12 assessed as inhibition of bacterial growth at 0.5 ug/ml incubated for 18 to 20 hrs by CLSI protocol based broth microdilution method; format: functional, organism-based; conditions: dose 0.5 µg/ml, time 18-20 hrs
# Staphylococcus aureus [8] = assay: Antibacterial activity against vancomycin resistant Staphylococcus aureus 9 assessed as inhibition of bacterial growth at 0.5 ug/ml incubated for 18 to 20 hrs by CLSI protocol based broth microdilution method; format: functional, organism-based; conditions: dose 0.5 µg/ml, time 18-20 hrs
# Staphylococcus aureus [9] = assay: Antibacterial activity against methicillin sensitive Staphylococcus aureus 107 assessed as inhibition of bacterial growth at 0.5 ug/ml incubated for 18 to 20 hrs by CLSI protocol based broth microdilution method; format: functional, organism-based; conditions: dose 0.5 µg/ml, time 18-20 hrs
# In short: (§1)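 Staphylococcal and E. coli strains were diluted from a 0.5 McFarland suspension in cation-adjusted Mueller Hinton broth to ~5 × 10^5 CFU mL−1. They were incubated with serial dilutions of test agent in broth microdilution, and the MIC was recorded.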
# Staphylococcus aureus [10] = assay: Antibacterial activity against methicillin sensitive Staphylococcus aureus 6538 assessed as inhibition of bacterial growth at 0.5 ug/ml incubated for 18 to 20 hrs by CLSI protocol based broth microdilution method; format: functional, organism-based; conditions: dose 0.5 µg/ml, time 18-20 hrs; in short: as §1
# Vero = assay: Cytotoxicity against African green monkey Vero cells assessed as reduction in cell viability at 64 ug/ml incubated for 24 hrs by MTS assay; format: toxicity, cell-based; conditions: chlorocebus sabaeus, dose 64 µg/ml
# In short: (§2)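 Vero or HaCaT cells were exposed to 32, 64 and 128 μg mL−1 compound in triplicate for 24 h at 37 °C, 5% CO2, with a DMSO control. MTS was then added for 4 h and OD490 read. Analysis used two-way ANOVA with Dunnett's post hoc test (p < 0.05).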
# [11] = Cytotoxicity against human HaCaT cells assessed as tolerance by measuring cell viability upto 128 ug/ml incubated for 24 hrs by MTS assay relative to control; format: toxicity, cell-based; conditions: up to 128 µg/mL, read-out: Activity; in short: as §2
# [12] = Cytotoxicity against African green monkey Vero cells assessed as tolerance by measuring cell viability upto 128 ug/ml incubated for 24 hrs by MTS assay relative to control; format: toxicity, cell-based; conditions: chlorocebus sabaeus, up to 128 µg/mL, read-out: Activity; in short: as §2
# [13] = Cytotoxicity against human HaCaT cells assessed as tolerance by measuring cell viability at 64 ug/ml incubated for 24 hrs by MTS assay relative to control; format: toxicity, cell-based; conditions: at 64 µg/mL, read-out: Activity; in short: as §2
# Staphylococcus aureus [14] = assay: Antibacterial activity against methicillin resistant Staphylococcus aureus NRS384 USA300 assessed as inhibition of bacterial growth incubated for 18 to 20 hrs by CLSI protocol based broth microdilution method; format: functional; conditions: time 18-20 hrs, read-out: MIC
# In short: (§3)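 Broth microdilution against staphylococcal clinical isolates. Each strain was prepared as a 0.5 McFarland suspension and diluted in cation-adjusted Mueller Hinton broth to ~5 × 10^5 CFU mL−1. Serial dilutions of test agents in DMSO stock were incubated with the bacteria, and the MIC was recorded.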
# Staphylococcus aureus [15] = assay: Antibacterial activity against methicillin resistant Staphylococcus aureus 123 assessed as inhibition of bacterial growth incubated for 18 to 20 hrs by CLSI protocol based broth microdilution method; format: functional; conditions: time 18-20 hrs; in short: as §3
# Staphylococcus aureus [16] = assay: Antibacterial activity against methicillin resistant Staphylococcus aureus 384 assessed as inhibition of bacterial growth incubated for 18 to 20 hrs by CLSI protocol based broth microdilution method; format: functional; conditions: time 18-20 hrs; in short: as §3
# Staphylococcus aureus [17] = assay: Antibacterial activity against methicillin resistant Staphylococcus aureus 119 assessed as inhibition of bacterial growth incubated for 18 to 20 hrs by CLSI protocol based broth microdilution method; format: functional; conditions: time 18-20 hrs; in short: as §3
# Staphylococcus aureus [18] = assay: Antibacterial activity against methicillin resistant Staphylococcus aureus 385 assessed as inhibition of bacterial growth incubated for 18 to 20 hrs by CLSI protocol based broth microdilution method; format: functional; conditions: time 18-20 hrs; in short: as §3
# Staphylococcus aureus [19] = assay: Antibacterial activity against methicillin resistant Staphylococcus aureus 386 assessed as inhibition of bacterial growth incubated for 18 to 20 hrs by CLSI protocol based broth microdilution method; format: functional; conditions: time 18-20 hrs; in short: as §3
# Staphylococcus aureus [20] = assay: Antibacterial activity against vancomycin resistant Staphylococcus aureus 10 assessed as inhibition of bacterial growth incubated for 18 to 20 hrs by CLSI protocol based broth microdilution method; format: functional; conditions: time 18-20 hrs; in short: as §3
# Staphylococcus aureus [21] = assay: Antibacterial activity against vancomycin resistant Staphylococcus aureus 12 assessed as inhibition of bacterial growth incubated for 18 to 20 hrs by CLSI protocol based broth microdilution method; format: functional; conditions: time 18-20 hrs; in short: as §3
# Staphylococcus aureus [22] = assay: Antibacterial activity against vancomycin resistant Staphylococcus aureus 9 assessed as inhibition of bacterial growth incubated for 18 to 20 hrs by CLSI protocol based broth microdilution method; format: functional; conditions: time 18-20 hrs; in short: as §3
# Staphylococcus aureus [23] = assay: Antibacterial activity against methicillin sensitive Staphylococcus aureus 107 assessed as inhibition of bacterial growth incubated for 18 to 20 hrs by CLSI protocol based broth microdilution method; format: functional; conditions: time 18-20 hrs; in short: as §3
# Staphylococcus aureus [24] = assay: Antibacterial activity against methicillin sensitive Staphylococcus aureus 6538 assessed as inhibition of bacterial growth incubated for 18 to 20 hrs by CLSI protocol based broth microdilution method; format: functional; conditions: time 18-20 hrs; in short: as §3
# [25] = system: Staphylococcus epidermidis; assay: Antibacterial activity against Staphylococcus epidermidis 101 assessed as inhibition of bacterial growth incubated for 18 to 20 hrs by CLSI protocol based broth microdilution method; format: functional; conditions: time 18-20 hrs; in short: as §1
# Streptococcus pneumoniae [26] = assay: Antibacterial activity against Streptococcus pneumoniae 700677 assessed as inhibition of bacterial growth incubated for 18 to 20 hrs by CLSI protocol based broth microdilution method; format: functional; conditions: time 18-20 hrs
# In short: (§4)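 Streptococci were diluted from a 0.5 McFarland suspension in cation-adjusted Mueller Hinton broth with 5% lysed horse blood. They were incubated with serial dilutions of test agent in broth microdilution, and the MIC was recorded.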
# Streptococcus pneumoniae [27] = assay: Antibacterial activity against Streptococcus pneumoniae 51916 assessed as inhibition of bacterial growth incubated for 18 to 20 hrs by CLSI protocol based broth microdilution method; format: functional; conditions: time 18-20 hrs; in short: as §4
# Streptococcus pyogenes [28] = assay: Antibacterial activity against Streptococcus pyogenes MGAS 1882 assessed as inhibition of bacterial growth incubated for 18 to 20 hrs by CLSI protocol based broth microdilution method; format: functional; conditions: time 18-20 hrs; in short: as §4
# Streptococcus pyogenes [29] = assay: Antibacterial activity against Streptococcus pyogenes MGAS 9882 assessed as inhibition of bacterial growth incubated for 18 to 20 hrs by CLSI protocol based broth microdilution method; format: functional; conditions: time 18-20 hrs; in short: as §4
# Streptococcus mutans = assay: Antibacterial activity against Streptococcus mutans 25175 assessed as inhibition of bacterial growth incubated for 18 to 20 hrs by CLSI protocol based broth microdilution method; format: functional; conditions: time 18-20 hrs; in short: as §4
# Enterococcus faecalis = assay: Antibacterial activity against Enterococcus faecalis 51299 assessed as inhibition of bacterial growth incubated for 18 to 20 hrs by CLSI protocol based broth microdilution method; format: functional; conditions: time 18-20 hrs
# In short: (§5)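 Enterococci and L. monocytogenes were diluted from a 0.5 McFarland suspension in TSB. They were incubated with serial dilutions of test agent in broth microdilution, and the MIC was recorded.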
# Enterococcus faecium = assay: Antibacterial activity against Enterococcus faecium 700221 assessed as inhibition of bacterial growth incubated for 18 to 20 hrs by CLSI protocol based broth microdilution method; format: functional; conditions: time 18-20 hrs; in short: as §5
# Listeria monocytogenes = assay: Antibacterial activity against Listeria monocytogenes 19111 assessed as inhibition of bacterial growth incubated for 18 to 20 hrs by CLSI protocol based broth microdilution method; format: functional; conditions: time 18-20 hrs; in short: as §5
Compound,Activity (Staphylococcus aureus [1]),Activity (Staphylococcus aureus [2]),Activity (Staphylococcus aureus [3]),Activity (Staphylococcus aureus [4]),Activity (Staphylococcus aureus [5]),Activity (Staphylococcus aureus [6]),Activity (Staphylococcus aureus [7]),Activity (Staphylococcus aureus [8]),Activity (Staphylococcus aureus [9]),Activity (Staphylococcus aureus [10]),Activity (Vero),other results
C/C(=N\NC(=N)N)c1ccc(NC(=O)Nc2ccc(C#CC(C)(C)O)cc2)cc1,Active,Active,Active,Active,Active,Active,Active,Active,Active,Active,Non-Toxic,viability at 24 h [11]: 100%
C/C(=N\NC(=N)N)c1ccc(NC(=O)Nc2ccc(C#CC3(N)CCCCC3)cc2)cc1,Active,Active,Active,Active,Active,Active,Active,Active,Active,Active,–,"viability at 24 h [12]: 100%; viability at 24 h, 64 ug/ml [13]: 100%"
CCCCC#Cc1ccc(NC(=O)Nc2ccc(/C(C)=N/NC(=N)N)cc2)cc1,Active,Active,Active,Active,Active,Active,Active,Active,Active,Active,Non-Toxic,MIC (Staphylococcus aureus [14]): 0.5 µg/mL; MIC (Staphylococcus aureus [15]): 0.5 µg/mL; MIC (Staphylococcus aureus [16]): 0.5 µg/mL; MIC (Staphylococcus aureus [17]): 0.5 µg/mL; MIC (Staphylococcus aureus [18]): 0.5 µg/mL; MIC (Staphylococcus aureus [19]): 0.5 µg/mL; MIC (Staphylococcus aureus [20]): 0.5 µg/mL; MIC (Staphylococcus aureus [21]): 0.5 µg/mL; MIC (Staphylococcus aureus [22]): 0.5 µg/mL; MIC (Staphylococcus aureus [23]): 0.5 µg/mL; MIC (Staphylococcus aureus [24]): 0.5 µg/mL; MIC [25]: 0.5 µg/mL; MIC (Streptococcus pneumoniae [26]): 0.5 µg/mL; MIC (Streptococcus pneumoniae [27]): 0.5 µg/mL; MIC (Streptococcus pyogenes [28]): 0.5 µg/mL; MIC (Streptococcus pyogenes [29]): 0.5 µg/mL; MIC (Streptococcus mutans): 0.5 µg/mL; MIC (Enterococcus faecalis): 0.5 µg/mL; MIC (Enterococcus faecium): 0.5 µg/mL; MIC (Listeria monocytogenes): 0.5 µg/mL
